Structures can show the parent of a compound that is named as a salt.
Legend:
Plasma kallikrein = Plasma kallikrein (Homo sapiens, UniProt P03952); assay: Inhibition of human C-terminal 6-His-tagged KLKB1 (G20-A638 residues) expressed in mouse NS0 cells using PFR-AMC as substrate incubated for 40 mins by FLINT assay
Kallikrein-1 [1] = molecular target: T1, Kallikrein-1 (Homo sapiens, UniProt P06870); assay: Inhibition of human recombinant N-terminal His-tagged and enterokinase cleavage site-fused KLK1 (19 to 262 residues) expressed in baculovirus infected Sf9 insect cells at 10 uM using R110 labelled GSK3162232A as substrate measured at 30 secs interval for 5 mins by FLINT assay relative to control
Kallikrein-7 = Kallikrein-7 (Homo sapiens, UniProt P49862); assay: Inhibition of recombinant human C-terminal 10-His-tagged KLK7 (Glu23 to His252 residues) expressed in mouse NS0 cells using 5-FAM-E-A-L-Y-L-V-S-G-C(5-TAMRA) as substrate incubated for 40 mins by FLINT assay
Prothrombin = Prothrombin (Homo sapiens, UniProt P00734); assay: Inhibition of human recombinant C-terminal 10-His-tagged thrombin (M1 to E622 residues) expressed in mouse NS0 cells using BOC-VPR-AMC as substrate incubated for 40 mins by FLINT assay
Kallikrein-8 = molecular target: T2, Kallikrein-8 (Homo sapiens, UniProt O60259); assay: Inhibition of recombinant human C-terminal 10-His-tagged KLK8 (Gln29 to Gly260 residues) expressed in mouse NS0 cells using BOC-VPR-AMC as substrate incubated for 40 mins by FLINT assay
T2 sequence (O60259 whole entry): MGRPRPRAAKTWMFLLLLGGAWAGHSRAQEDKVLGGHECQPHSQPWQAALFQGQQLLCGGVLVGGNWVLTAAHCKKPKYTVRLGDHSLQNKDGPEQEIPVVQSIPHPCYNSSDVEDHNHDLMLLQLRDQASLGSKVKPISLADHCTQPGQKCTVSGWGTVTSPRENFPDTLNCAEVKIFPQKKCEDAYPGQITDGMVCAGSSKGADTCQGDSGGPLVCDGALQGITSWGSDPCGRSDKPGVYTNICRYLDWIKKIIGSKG

Coagulation factor X = Coagulation factor X (Homo sapiens, UniProt P00742); assay: Inhibition of recombinant human C-terminal 10-His-tagged factor Xa (L24 to K488 residues) expressed in baculovirus infected Sf21 insect cells using Mca-RPKPVE-Nval-WRK(Dnp)-NH2 as substrate incubated for 40 mins by FLINT assay
[2] = molecular target: T3, Suppressor of tumorigenicity 14 protein (Homo sapiens, UniProt Q9Y5Y6); assay: Inhibition of recombinant human N-terminal Met and 6-His-tagged matriptase (G596 to V855 residues) expressed in Escherichia coli using Boc-QAR-AMC as substrate incubated for 40 mins by FLINT assay
T3 sequence (Q9Y5Y6 whole entry): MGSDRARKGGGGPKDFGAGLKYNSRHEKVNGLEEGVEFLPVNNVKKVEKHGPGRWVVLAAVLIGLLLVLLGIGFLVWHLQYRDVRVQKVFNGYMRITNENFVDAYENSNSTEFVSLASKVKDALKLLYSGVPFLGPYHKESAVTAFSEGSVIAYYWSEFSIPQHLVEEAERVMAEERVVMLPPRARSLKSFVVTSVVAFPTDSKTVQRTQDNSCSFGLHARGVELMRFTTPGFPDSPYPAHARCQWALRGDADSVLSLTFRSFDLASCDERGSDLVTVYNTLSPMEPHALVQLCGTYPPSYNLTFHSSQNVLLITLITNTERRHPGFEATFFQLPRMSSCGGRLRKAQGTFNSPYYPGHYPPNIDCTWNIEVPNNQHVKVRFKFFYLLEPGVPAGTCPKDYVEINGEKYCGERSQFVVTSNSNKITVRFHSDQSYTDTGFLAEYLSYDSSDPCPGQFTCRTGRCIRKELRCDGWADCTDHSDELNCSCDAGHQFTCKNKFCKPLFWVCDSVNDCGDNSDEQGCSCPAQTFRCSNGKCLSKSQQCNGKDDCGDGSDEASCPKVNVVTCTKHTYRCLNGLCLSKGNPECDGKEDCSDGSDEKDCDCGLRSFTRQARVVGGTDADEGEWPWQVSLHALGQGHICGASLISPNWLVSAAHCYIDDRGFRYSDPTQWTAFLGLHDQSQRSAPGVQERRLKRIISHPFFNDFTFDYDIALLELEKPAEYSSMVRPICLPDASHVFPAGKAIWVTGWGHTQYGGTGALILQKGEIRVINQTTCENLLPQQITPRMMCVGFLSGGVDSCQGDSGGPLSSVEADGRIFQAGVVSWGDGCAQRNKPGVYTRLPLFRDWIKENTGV

[3] = Dissociation constant, borocycle pKa of the compound; format: physicochemical
Kallikrein-14 = molecular target: T4, Kallikrein-14 (Homo sapiens, UniProt Q9P0G3); assay: Inhibition of recombinant human C-terminal 10-His-tagged KLK14 (Q19 to M248 residues) expressed in mouse NS0 cells using BOC-VPR-AMC as substrate incubated for 40 mins by FLINT assay
T4 sequence (Q9P0G3 whole entry): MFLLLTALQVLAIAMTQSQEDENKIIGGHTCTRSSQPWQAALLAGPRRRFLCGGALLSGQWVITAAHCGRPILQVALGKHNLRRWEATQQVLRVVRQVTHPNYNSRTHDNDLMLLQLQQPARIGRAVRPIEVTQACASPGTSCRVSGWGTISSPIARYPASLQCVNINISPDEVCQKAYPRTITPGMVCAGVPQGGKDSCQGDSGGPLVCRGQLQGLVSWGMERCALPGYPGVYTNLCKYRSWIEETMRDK

Kallikrein-1 [4] = molecular target: T1, Kallikrein-1; assay: Inhibition of human recombinant N-terminal His-tagged and enterokinase cleavage site-fused KLK1 (19 to 262 residues) expressed in baculovirus infected Sf9 insect cells using R110 labelled GSK3162232A as substrate measured at 30 secs interval for 5 mins by FLINT assay
[5] = molecular target: Urokinase-type plasminogen activator (Homo sapiens, UniProt P00749); assay: Inhibition of recombinant human C-terminal 10-His-tagged urokinase (M1 to L431 residues) expressed in mouse NS0 cells using Z-GGR-AMC as substrate incubated for 40 mins by FLINT assay
Kallikrein-5 [6] = molecular target: T5, Kallikrein-5 (Homo sapiens, UniProt Q9Y337); assay: Inhibition of human recombinant 6His-Q-FLAG-tagged KLK5 expressed in baculovirus infected Sf9 insect cells using (Tos-Gly-Pro-Arg)2[R110].2TFA as substrate measured at 30 secs interval for 5 mins by FLINT assay
T5 sequence (Q9Y337 whole entry): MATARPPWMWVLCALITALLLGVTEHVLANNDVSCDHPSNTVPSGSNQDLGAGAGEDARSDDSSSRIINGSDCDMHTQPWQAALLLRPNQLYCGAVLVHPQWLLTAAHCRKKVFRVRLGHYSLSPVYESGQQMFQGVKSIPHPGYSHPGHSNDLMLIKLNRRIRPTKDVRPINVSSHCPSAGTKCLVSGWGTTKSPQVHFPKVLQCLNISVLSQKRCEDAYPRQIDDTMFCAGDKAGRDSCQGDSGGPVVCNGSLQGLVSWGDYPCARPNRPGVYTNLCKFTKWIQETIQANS
Outline: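 Standard KLK5 assay format. Its theoretical tight-binding limit corresponds to pIC50 8.4.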

Neutrophil elastase = molecular target: T6, Neutrophil elastase (Homo sapiens, UniProt P08246); assay: Inhibition of human neutrophil elastase using MeOSuc-AAPV-AMC as substrate incubated for 40 mins by FLINT assay
T6 sequence (P08246 whole entry): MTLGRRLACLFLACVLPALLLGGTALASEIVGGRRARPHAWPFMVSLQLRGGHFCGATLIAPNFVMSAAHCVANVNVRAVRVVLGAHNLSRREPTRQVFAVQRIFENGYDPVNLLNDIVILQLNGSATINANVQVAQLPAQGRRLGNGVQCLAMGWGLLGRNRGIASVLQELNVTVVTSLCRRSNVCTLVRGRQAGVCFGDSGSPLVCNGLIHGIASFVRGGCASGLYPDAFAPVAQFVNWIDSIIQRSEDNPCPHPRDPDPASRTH

Homo sapiens [7] = organism: Homo sapiens; assay: Selectivity ratio of IC50 for human C-terminal 6-His-tagged KLKB1 (G20 to A638 residues) expressed in mouse NS0 cells to IC50 for human recombinant 6His-Q-FLAG-tagged KLK5 expressed in baculovirus infected Sf9 insect cells
Kallikrein-5 [8] = molecular target: T5, Kallikrein-5; assay: Inhibition of human recombinant 6His-Q-FLAG-tagged KLK5 expressed in baculovirus infected Sf9 insect cells using (Tos-Gly-Pro-Arg)2[R110].2TFA as substrate measured at 30 secs interval for 5 mins using 1 x 10'10M enzyme by FLINT assay
Kallikrein-5 [9] = molecular target: T5, Kallikrein-5; assay: Inhibition of human recombinant 6His-Q-FLAG-tagged KLK5 expressed in baculovirus infected Sf9 insect cells using rhodamine-labelled tripeptide as substrate measured at 30 secs interval for 5 mins by FLINT assay
Homo sapiens [10] = organism: Homo sapiens; assay: Selectivity ratio of IC50 for human recombinant N-terminal His-tagged and enterokinase cleavage site-fused KLK1 (19 to 262 residues) expressed in baculovirus infected Sf9 insect cells to IC50 for human recombinant 6His-Q-FLAG-tagged KLK5 expressed in baculovirus infected Sf9 insect cells
[11] = molecular target: Kallikrein-5 (Homo sapiens) (UniProt Q9Y337); assay: Covalent reversible inhibition of human recombinant 6His-Q-FLAG-tagged KLK5 expressed in baculovirus infected Sf9 insect cells assessed as dissociation rate constant
Outline: (§1)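 Jump-dilution experiment used to follow dissociation from KLK5. The apparent off-rate constant (K-off, per min) and dissociation half-life (T1/2) were derived from it.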

[12] = molecular target: Kallikrein-5 (Homo sapiens) (UniProt Q9Y337); assay: Covalent reversible inhibition of human recombinant 6His-Q-FLAG-tagged KLK5 expressed in baculovirus infected Sf9 insect cells assessed as dissociation half life; outline: as §1

| IC50 (Plasma kallikrein) [µM] | inhibition (Kallikrein-1 [1]) [%] | IC50 (Kallikrein-7) [µM] | IC50 (Prothrombin) [µM] | IC50 (Kallikrein-8) [µM] | IC50 (Coagulation factor X) [µM] | IC50 [2] [µM] | pKa [3] | IC50 (Kallikrein-14) [µM] | IC50 (Kallikrein-1 [4]) [µM] | IC50 [5] [µM] | IC50 (Kallikrein-5 [6]) [µM] | IC50 (Neutrophil elastase) [µM] | IC50 (Kallikrein-5 [8]) [µM] | IC50 (Kallikrein-5 [9]) [µM] | Kdiss [11] [s⁻¹] | T1/2 [12] [min] | Structure (SMILES) | Ratio IC50 (Homo sapiens [7]) | Ratio IC50 (Homo sapiens [10]) |
| --- | --- | --- | --- | --- | --- | --- | --- | --- | --- | --- | --- | --- | --- | --- | --- | --- | --- | --- | --- |
| 0.794 | 10 | > 100 | 15.8 | 12.6 | 63.1 | 39.8 | 4.66 | 31.6 | > 10 | > 100 | 0.0158 | 100 | 0.01 | – | – | – | N=C(N)c1ccc(CC2OB(O)c3ccc(F)cc32)cc1OCc1cccnc1 (racemic) | 10 | – |
| – | – | – | – | – | – | – | – | – | – | – | – | – | – | 501 | – | – | N=C(N)c1ccccc1 [BENZAMIDINE HYDROCHLORIDE] | – | – |
| 0.1 | – | > 100 | 2.51 | 0.398 | 7.94 | 6.31 | 4.83 | 0.794 | 31.6 | 50.1 | – | 5.01 | 0.00398 | – | – | – | N=C(N)c1ccc(C2Cc3ccccc3B(O)O2)cc1OCc1cccnc1 (racemic) | 10 | > 100 |
| 0.794 | 10 | > 100 | 6.31 | 10 | 31.6 | 25.1 | 4.73 | 25.1 | > 10 | > 100 | 0.02 | 25.1 | 0.00794 | – | – | – | Cc1ccc2c(c1)C(Cc1ccc(C(=N)N)c(OCc3cccnc3)c1)OB2O (racemic) | 10 | – |
| 0.398 | – | > 100 | 20 | 0.0316 | 3.98 | 2 | – | 0.398 | 2 | > 100 | 0.00501 | > 100 | < 0.000794 | – | 0.00214 | 5 | N=C(N)c1ccc([C@@H]2Cc3ccc(C(F)(F)F)cc3B(O)O2)cc1OCc1cccnc1 | – | – |
| 1.26 | 13 | > 100 | 31.6 | 12.6 | 79.4 | 25.1 | 4.71 | 39.8 | > 10 | > 100 | 0.0398 | > 100 | 0.0251 | – | – | – | COc1ccc2c(c1)C(Cc1ccc(C(=N)N)c(OCc3cccnc3)c1)OB2O (racemic) | 10 | – |
| – | – | – | – | – | – | – | – | – | 5.01 | – | 0.158 | – | – | – | – | – | N=C(N)c1ccc(CC2OB(O)c3ccccc32)cc1 (racemic) | – | 30 to 100 |
| – | – | – | – | – | – | – | – | – | 10 | – | 0.0794 | – | – | – | – | – | N=C(N)c1ccc(C2Cc3ccccc3B(O)O2)cc1 (racemic) | – | 30 to 100 |
| 0.0794 | – | > 100 | 10 | 0.2 | > 100 | 7.94 | 4.8 | 2 | 316 | 79.4 | 0.02 | 12.6 | 0.00631 | – | – | – | N=C(N)c1ccc(CC2OB(O)c3ccccc32)cc1OCc1cccnc1 (racemic) | 10 | > 100 |
